Results from ChEMBL document CHEMBL1126653, “Structure-function studies of amphiphilic antibacterial peptides” (1993).
≈ marks a conversion by molar mass, not a printed value. Peptide text beside a SMILES is read from it.

Assays:
Type in all cases: functional
[1] = system: Pseudomonas aeruginosa; assay: Compound tested for in vitro susceptibility against ATCC strain 27853 of Pseudomonas aeruginosa; details: ATCC 27853
Outline: (§1)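 Microbroth dilution in Tryptic Soy Broth; inoculum 5×10^5 CFU/mL; plates incubated at 37 °C for 18-20 h; value reported as minimal inhibitory concentration (µg/mL).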

[2] = system: Staphylococcus aureus; assay: Compound tested for in vitro susceptibility against ATCC strain 29213 of Staphylococcus aureus; outline: as §1
[3] = system: Escherichia coli; assay: Compound tested for in vitro susceptibility against ATCC strain 25922 of Escherichia coli; details: ATCC25922; outline: as §1

| MIC [1] | MIC [2] | MIC [3] | Compound |
| --- | --- | --- | --- |
| 50 µg/mL (≈ 31.4 µM) | 12.5 µg/mL (≈ 7.86 µM) | 50 µg/mL (≈ 31.4 µM) | NCCCC[C@H](NC(=O)[C@H](CCCCN)NC(=O)[C@H](Cc1c[nH]c2ccccc12)NC(=O)[C@H](Cc1c[nH]c2ccccc12)NC(=O)[C@H](CCCCN)NC(=O)[C@H](Cc1c[nH]c2ccccc12)NC(=O)[C@H](Cc1c[nH]c2ccccc12)NC(=O)[C@H](CCCCN)NC(=O)[C@@H](N)CCCCN)C(=O)N[C@@H](Cc1c[nH]c2ccccc12)C(=O)O (H-KKWWKWWKKW-OH) |
| 50 µg/mL (≈ 27.2 µM) | 200 µg/mL (≈ 109 µM) | 25 µg/mL (≈ 13.6 µM) | CC(C)C[C@H](NC(=O)[C@H](C)NC(=O)[C@H](CCCCN)NC(=O)[C@H](C)NC(=O)[C@H](CC(C)C)NC(=O)[C@H](CCCCN)NC(=O)[C@H](C)NC(=O)[C@H](CC(C)C)NC(=O)[C@H](CCCCN)NC(=O)[C@H](CCCCN)NC(=O)[C@H](C)NC(=O)[C@H](CC(C)C)NC(=O)[C@H](CCCCN)NC(=O)[C@H](CCCCN)NC(=O)[C@H](C)NC(=O)[C@H](CC(C)C)NC(=O)[C@@H](N)CCCCN)C(=O)O (H-KLAKKLAKKLAKLAKAL-OH) |
